This note sets out measurements from ChEMBL document CHEMBL3045839, “Curcumin, a known phenolic from Curcuma longa, attenuates the virulence of Pseudomonas aeruginosa PAO1 in whole plant and animal pathogenicity models” (2008).

As usually defined, the MIC is the least concentration at which growth counts as inhibited.

Assay [1] deals with Pseudomonas aeruginosa. The assay is described as follows: Inhibition of biofilm formation of Pseudomonas aeruginosa PAO1 at 2 to 3 ug/mL by confocal scanning laser microscopy. The class given is functional, organism-based. In short, it runs like this: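 PAO1 grown on two-well Permanox slides with curcumin 2–3 µg/mL. Stained with a LIVE/DEAD BacLight kit (SYTO 9/propidium iodide) 48 h postinoculation and imaged by confocal laser scanning microscopy with a 10× objective. Repeated twice, three replicates each.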

Assay [2] deals with Pseudomonas aeruginosa. Description: Inhibition of biofilm formation of Pseudomonas aeruginosa PAO1 at 1.5 to 3 ug/mL by crystal violet staining method. In kind it is functional, organism-based. In short, it runs like this: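 Static biofilm in polypropylene tubes with LB containing curcumin 1.5–3.0 µg/mL from the start of incubation; ethanol equalized across tubes. Crystal violet staining, ethanol solubilization, OD read. Three replicates.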

In assay [3] the test system is Pseudomonas aeruginosa. The assay is described as follows: Growth inhibition of Pseudomonas aeruginosa PAO1 planktonic forms. In kind it is functional. In short, it runs like this:
(§1)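 PAO1 grown in LB with curcumin 0.5–30.0 µg/mL from an initial OD600 of 0.02; compound predissolved in ethanol, final solvent ≤0.02% v/v. OD600 read every 5 h up to 25 h; colony counts taken. n = 6, standard error.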

Assay [4] has as its system Pseudomonas aeruginosa. The assay is described as follows: Growth inhibition of Pseudomonas aeruginosa PAO1 planktonic forms at >5 ug/mL. In kind it is functional, organism-based. Summed up:
as §1

In assay [5] the test system is Pseudomonas aeruginosa. Description: Down regulation of rhlA expression in Pseudomonas aeruginosa PAO1 at 3 ug/mL by microarray gene expression analysis. The class given is functional, organism-based. In short, it runs like this:
(§2)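 PAO1 grown in triplicate in LB with curcumin 3 µg/mL, starting at OD600 ~0.02, at 37 °C and 200 rpm for 10 h (~2 OD600). RNA was isolated from 5 mL of culture, and 10 µg was amplified for microarray expression analysis.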

Assay [6] concerns Pseudomonas aeruginosa. The assay is described as follows: Down regulation of lasI expression in Pseudomonas aeruginosa PAO1 at 3 ug/mL by microarray gene expression analysis. In kind it is functional, organism-based. In short, it runs like this: as §2
In assay [7] the test system is Pseudomonas aeruginosa. The assay is described as follows: Down regulation of virulence factor production in Pseudomonas aeruginosa PAO1 assessed as reduction in elastase production at 1 to 5 ug/mL relative to untreated control. In kind it is functional. In short, it runs like this: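 Culture grown with or without curcumin for 24 h at 37 °C in PTSB (5% peptone, 0.25% tryptic soy broth). Filtered supernatant was added to elastin-congo red in 10 mM Na2HPO4, pH 7, and shaken for 4 h at 37 °C. After centrifugation, OD495 was read and normalised to cell density.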

Assay [8] has as its system Pseudomonas aeruginosa. The assay is described as follows: Down regulation of virulence factor production in Pseudomonas aeruginosa PAO1 assessed as reduction in protease production at 1 to 5 ug/mL relative to untreated control. The class given is functional. Summed up:
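Culture grown with or without curcumin for 24 h at 37 °C in PTSB (5% peptone, 0.25% tryptic soy broth). Filtered supernatant was incubated with 0.8% azocasein in 50 mM K2HPO4, pH 7, for 3 h at 25 °C. The reaction was stopped with 1.5 M HCl, kept on ice 30 min and centrifuged. NaOH was added, OD440 read and normalised to cell density.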

Assay [9] has as its system Pseudomonas aeruginosa. The assay is described as follows: Down regulation of virulence factor production in Pseudomonas aeruginosa PAO1 assessed as reduction in pyocyanin production at 1.5 to 3 ug/mL. In kind it is functional. Also on record: scale not given: the % may be the effect or the level left. In short, it runs like this:
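PAO1 grown in LB with or without curcumin (1.5–3 µg mL-1) and harvested. Pyocyanin was extracted and estimated by the Mahajan-Miklos method, then normalised against live cell numbers.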

In assay [10] the test system is Pseudomonas aeruginosa. Description: Down regulation of phzD expression in Pseudomonas aeruginosa PAO1 at 3 ug/mL by microarray gene expression analysis. The class given is functional, organism-based. Summed up: as §2
The subject of assay [11] is Pseudomonas aeruginosa. Description: Effect on QS system related genes in Pseudomonas aeruginosa PAO1 at 3 ug/mL by microarray gene expression analysis. The class given is functional, organism-based. In short, it runs like this: as §2
Assay [12] concerns Pseudomonas aeruginosa. The assay is described as follows: Antimicrobial activity against Pseudomonas aeruginosa PAO1 infected in Arabidopsis thaliana Col-0 assessed as change in bacterial count in presence of AHL/3-oxo-HSL. In kind it is functional, organism-based. Summed up: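 Col-0 seedlings in liquid MS medium inoculated with PAO1 (OD600 0.02–0.04, ~2.8 × 10^8 cells/mL) plus curcumin 3.0 µg/mL, with or without exogenous AHL/3-oxo-HSL. Roots harvested after 7 days; bacteria enumerated as CFU per gram fresh weight. Triplicate experiments.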

Assay [13] concerns Pseudomonas aeruginosa. Description: Antimicrobial activity against Pseudomonas aeruginosa PAO1 infected in Arabidopsis thaliana Col-0 assessed as inhibition of biofilm formation in roots at 3 ug/mL measured 7 days post dose. The class given is functional, organism-based. Summed up:
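Ten-day-old Col-0 plants in 2 mL liquid MS medium were inoculated with PAO1 (OD600 0.02–0.04) with curcumin 3.0 µg/mL added alongside the bacteria. Root-surface biofilm was imaged by confocal microscopy after BacLight live/dead staining.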

The test system of assay [14] is Pseudomonas aeruginosa. Description: Antimicrobial activity against Pseudomonas aeruginosa PAO1 infected in Arabidopsis thaliana Col-0 assessed as protection against infection of roots at 3 ug/mL measured 7 days post dose. The class given is functional, organism-based. In short, it runs like this: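 In vitro root pathogenicity: ten-day-old Col-0 plants (n = 20 per treatment) in 2 mL liquid MS medium were inoculated with PAO1 at OD600 0.02–0.04 (~2.8 × 10^8 cells/mL), with curcumin 3.0 µg/mL added together with the bacteria. A non-inoculated control was kept. Plant mortality was recorded 7 days after inoculation; triplicate experiments.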

Assay [15] concerns Pseudomonas aeruginosa. The assay is described as follows: Down regulation of QS system in Pseudomonas aeruginosa PAO1 assessed as reduction in total homoserine lactone production at 5 ug/mL by HPLC relative to untreated control. The class given is functional.
The test system of assay [16] is Pseudomonas aeruginosa. Description: Down regulation of QS system in Pseudomonas aeruginosa PAO1 assessed as reduction in C4-HSL production at 1 ug/mL by HPLC. In kind it is functional. The arrangement: scale not given: the % may be the effect or the level left.
Assay [17] has as its system Pseudomonas aeruginosa. The assay is described as follows: Down regulation of QS system in Pseudomonas aeruginosa PAO1 assessed as reduction in 3-oxo-C12-HSL production at 1 ug/mL by HPLC. The arrangement: scale not given: the % may be the effect or the level left. The class given is functional.

Values after ≈ are worked out from the molar mass of the structure shown. Active and inactive are the calls of the source. The rule behind the calls is not given here.

For `COc1cc(/C=C/C(=O)CC(=O)/C=C/c2ccc(O)c(OC)c2)ccc1O` [CURCUMIN], the inhibition entry in assay [1], in assay [2], in assay [13] and in [14] was “Active” in each case. It took 30 µg/mL (≈ 81.4 µM) to inhibit growth in assay [3] (MIC). In assay [4], the “growth inhibition (GI)” value is “inactive”. Besides, the outcome in assay [5], in [6], in assay [10] and in [11] was Active. Moreover, the “fold change (FC)” value is listed as 2 in assay [7], 2 in [8] and 3 in assay [15]. The Activity in assay [9] is 60%; in assay [16], above 2%; in assay [17] it was 25%. In addition, in assay [12], the result was inactive.
